In article PMC5481844 (Biomedical chromatography : BMC, 2015):
Like-named read-outs stand apart in the source and are kept apart here. Values belong to the compound of their own block, whether it stands above or below them.

Experiments:
[1] = acid hydrolysis also observed; ref Stariat et al., 2009; cited from earlier work
[2] = tested on: human α1-acid glycoprotein; assay: binding to human α1-acid glycoprotein solution by ultrafiltration; assay type: in vitro ADME; settings: human α1-acid glycoprotein (0.1%) in PBS, 500 ng/mL, n = 3
In short: (§1)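 Test compound was spiked to a final 500 ng/mL into 4% human serum albumin or 0.1% human α1-acid glycoprotein in PBS. Samples were incubated 1 h at 37 °C, then ultrafiltered through a 30 kDa cutoff device for 20 min at 13,000 g. Total and filtrate concentrations were measured by LC-MS/MS. %bound = 100×(Ctotal−Cfree)/Ctotal, with the filtrate corrected for membrane adsorption using recovery from water. n = 3.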

human plasma proteins [3] = assay: plasma binding by ultracentrifugation; assay type: in vitro ADME; settings: 500 ng/mL, n = 3
In short: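 Pooled human plasma was spiked with test compound in DMSO (final 500 ng/mL) and incubated 1 h at 37 °C. It was then spun at 50,000 rpm in a fixed-angle rotor for 10 h at 20 °C. The supernatant gave free and whole plasma gave total concentration, both by LC-MS/MS. %bound = 100×(Ctotal−Cfree)/Ctotal. n = 3.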

[4] = stability in different solvents; assay type: physicochemical
In short: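 Remaining amount was quantified by LC-MS/MS: C18 gradient with 0.1% formic acid, positive ESI, SRM m/z 235.2/178.0, 2-amino-6-bromobenzothiazole internal standard.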

stability in plasma = assay type: in vitro ADME, human; settings: for Measured concentration: n = 3
In short: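 Human plasma was spiked at 100 and 500 ng/mL and kept at room temperature or on ice for up to 24 h; percent remaining was taken versus freshly prepared samples. For quantitation, 50 µL plasma plus internal standard and EDTA underwent acetonitrile precipitation and centrifugation, then LC-MS/MS in SRM mode. Calibration spanned 3.9–500 ng/mL, fitted with 1/concentration weighting.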

human serum albumin = human serum albumin (Homo sapiens, UniProt P02768); assay: binding to human serum albumin solution by ultrafiltration; assay type: in vitro ADME; settings: human serum albumin (4%) in PBS, 500 ng/mL, n = 3
In short: as §1

human plasma proteins [5] = assay: plasma binding by ultrafiltration; assay type: in vitro ADME
In short: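 Pooled human plasma was spiked with test compound in DMSO to a final 500 ng/mL; preliminary runs also used 31.25 and 3.9 ng/mL. After 1 h at 37 °C, plasma was ultrafiltered (30 kDa cutoff, 20 min, 13,000 g). Total plasma and ultrafiltrate levels were measured by LC-MS/MS. %bound = 100×(Ctotal−Cfree)/Ctotal, corrected for membrane adsorption via recovery from water. n = 3.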

[6] = human plasma, long term (30 days at −80 °C), nominal 3.9 ng/mL
[7] = human plasma, long term (30 days at −80 °C), nominal 31.3 ng/mL
[8] = human plasma, long term (30 days at −80 °C), nominal 500.0 ng/mL
[9] = human plasma, short-term (2 h on ice), nominal 31.3 ng/mL
[10] = human plasma, short-term (2 h on ice), nominal 500.0 ng/mL
[11] = human plasma, three freeze–thaw cycles, nominal 3.9 ng/mL
[12] = human plasma, three freeze–thaw cycles, nominal 500.0 ng/mL
[13] = processed human plasma samples, autosampler for 24 h, nominal 3.9 ng/mL
[14] = processed human plasma samples, autosampler for 24 h, nominal 31.3 ng/mL
[15] = processed human plasma samples, autosampler for 24 h, nominal 500.0 ng/mL

Chain of human serum albumin (P02768 25-609): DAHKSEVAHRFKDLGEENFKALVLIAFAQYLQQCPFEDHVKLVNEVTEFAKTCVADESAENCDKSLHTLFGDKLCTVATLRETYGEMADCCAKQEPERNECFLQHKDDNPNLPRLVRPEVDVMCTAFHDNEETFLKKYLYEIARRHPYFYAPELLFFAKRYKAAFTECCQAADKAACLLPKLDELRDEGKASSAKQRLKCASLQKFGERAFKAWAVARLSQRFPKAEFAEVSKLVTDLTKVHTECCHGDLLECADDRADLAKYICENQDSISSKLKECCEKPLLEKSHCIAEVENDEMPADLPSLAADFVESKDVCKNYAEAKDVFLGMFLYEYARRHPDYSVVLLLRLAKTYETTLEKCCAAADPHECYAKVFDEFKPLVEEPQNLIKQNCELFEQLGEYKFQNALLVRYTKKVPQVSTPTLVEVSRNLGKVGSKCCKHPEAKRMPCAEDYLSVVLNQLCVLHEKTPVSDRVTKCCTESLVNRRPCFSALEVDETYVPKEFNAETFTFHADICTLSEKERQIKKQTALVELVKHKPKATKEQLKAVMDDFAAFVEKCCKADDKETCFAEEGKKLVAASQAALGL

SMILES: CN(C)C(=S)NN=C(c1ccccn1)c1ccccn1 [Dp44mT, di-2-pyridylketone-4,4-dimethyl-3-thiosemicarbazone]
stability in acidic buffer [1]: also observed

Percentage of bound drug by ultrafiltration [2]: 34.9
Percentage of bound drug by ultracentifugation (human plasma proteins [3]): 97.5
stability in acidic buffer ([4]; 0.1 M HCl, 500 ng/mL, hydrolysis of thiosemicarbazone bond): quickly degraded
stability in PBS ([4]; PBS pH 7.2, 500 ng/mL, 24 h at 4 °C, 37 °C and room temperature): stable without degradation
stability in solvent acetonitrile ([4]; acetonitrile–water 80:20 v/v, 500 ng/mL, 24 h at 4 °C, 37 °C and room temperature): stable without degradation
stability in neutral buffer ([4]; preliminary stability studies): good stability
degraded in plasma (stability in plasma; 100 ng/mL, room temperature, over 24 h, vs freshly prepared samples): > 40%
stability in plasma (stability in plasma; 500 ng/mL, room temperature, up to 24 h): stable
Bias (stability in plasma; [6]): −0.01%
Measured concentration (stability in plasma; [6]): 3.9 ng/mL
Bias (stability in plasma; [7]): −2.9%
Measured concentration (stability in plasma; [7]): 30.3 ng/mL
Bias (stability in plasma; [8]): 3.2%
Measured concentration (stability in plasma; [8]): 516.4 ng/mL
Bias (stability in plasma; human plasma, short-term (2 h on ice), nominal 3.9 ng/mL): −0.4%
Bias (stability in plasma; [9]): −7.0%
Measured concentration (stability in plasma; [9]): 29.0 ng/mL
Bias (stability in plasma; [10]): −1.3%
Measured concentration (stability in plasma; [10]): 493.9 ng/mL
Bias (stability in plasma; [11]): 4.8%
Measured concentration (stability in plasma; [11]): 4.1 ng/mL
Bias (stability in plasma; human plasma, three freeze–thaw cycles, nominal 31.3 ng/mL): −10.4%
Bias (stability in plasma; [12]): 10.6%
Measured concentration (stability in plasma; [12]): 553.1 ng/mL
Bias (stability in plasma; [13]): 4.0%
Measured concentration (stability in plasma; [13]): 4.1 ng/mL
Bias (stability in plasma; [14]): 13.0%
Measured concentration (stability in plasma; [14]): 35.4 ng/mL
Bias (stability in plasma; [15]): 10.0%
Measured concentration (stability in plasma; [15]): 550.7 ng/mL
stability of plasma samples under storage conditions (stability in plasma; −80 °C for 1 month, 4 °C for 2 h, three freeze–thaw cycles, 24 h in autosampler): stable
Percentage of bound drug by ultrafiltration (human serum albumin): 98.4
Percentage of bound drug by ultrafiltration (human plasma proteins [5]; human plasma, 500 ng/mL, n = 3): 98.8
concentration of free ZMC1 in ultrafiltrate or ultracentrifugation supernatant (human plasma proteins [5]; plasma spiked at 31.25 and 3.9 ng/mL): below the detection limit
SMILES: CC(=NNC(=S)N1CCC1)c1ccccn1 [ZMC1, azetidinecarbothioic acid, [1-(2-pyridinyl)ethylidene] hydrazide]
